Results as given in ChEMBL document CHEMBL2331550, “Design, synthesis and structure-activity relationship of novel tricyclic benzimidazolone derivatives as potent 18 kDa translocator protein (TSPO) ligands” (Bioorg Med Chem, 2013).
≈ marks a conversion by molar mass, not a printed value.

Experiments:
Rattus norvegicus = organism: Rattus norvegicus; assay: Displacement of [3H]flumazenil from CBR in Sprague-Dawley rat cerebral cortex membrane at 10 uM after 1 hr by liquid scintillation counting analysis; assay type: tissue-based
Procedure, shortened: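 Male SD rat cerebral cortex was homogenised in potassium phosphate buffer (200 mM KCl, 20 mM KOH, 20 mM KH2PO4, pH 7.4) and washed at 32,500×g. Membranes were incubated with 1.0 nM [3H]-flumazenil (final) and 10 µM test compound for 1 h at 25 °C, then GF/B-filtered and counted by scintillation. Nonspecific binding was taken with […]. Percent inhibition of specific binding was measured in duplicate.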

[1] = Metabolic stability in rat liver S9 fraction assessed as compound remaining at 1 uM after 30 mins; assay type: ADME, subcellular; settings: read-out: Stability
Translocator protein = Translocator protein (Rattus norvegicus, UniProt P16257); assay: Displacement of [3H]PK11195 from TSPO in Sprague-Dawley rat kidney mitochondria after 1 hr by liquid scintillation counting analysis
Translocator protein, sequence (P16257 whole entry, looked up): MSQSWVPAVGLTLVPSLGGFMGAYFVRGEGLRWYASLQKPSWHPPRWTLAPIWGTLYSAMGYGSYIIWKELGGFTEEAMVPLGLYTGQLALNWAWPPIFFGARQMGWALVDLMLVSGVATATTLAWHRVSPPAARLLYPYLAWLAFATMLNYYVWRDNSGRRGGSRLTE

[2] = Metabolic stability in rat liver S9 fraction assessed as compound remaining at 10 uM after 30 mins; assay type: ADME, subcellular; settings: read-out: Stability
[3] = target: Translocator protein (Rattus norvegicus) (UniProt P16257); assay: Displacement of [3H]PK11195 from TSPO in Sprague-Dawley rat kidney mitochondria at 100 nM after 1 hr by liquid scintillation counting analysis
Translocator protein (Rattus norvegicus), sequence (P16257 whole entry, looked up): as above

[4] = Aqueous solubility of the compound at pH 7.4; assay type: physicochemical
[5] = Aqueous solubility of the compound at pH 2.5; assay type: physicochemical

Row | Structure (SMILES) | inhibition (Rattus norvegicus) [%] | remaining at 0.5 h, 1 µM [1] [%] | Ki (Translocator protein) [nM] | further results
1 | CN(C(=O)Cn1c(=O)n2c3c(cc(-c4ccccc4)cc31)CCC2)c1ccccn1 | 34 | 0 | 2.5 | –
2 | CN(C(=O)Cn1c(=O)n2c3c(cc(-c4ccccc4)cc31)CCC2)c1cccnc1 | 36 | 0 | 2.1 | –
3 | CCCN(CCC)C(=O)Cn1c(=O)n2c3c(cc(-c4ccccc4)cc31)CCC2 | 11 | 1 | 1.7 | –
4 | CN(C(=O)Cn1c(=O)n2c3c(cccc31)CCC2)c1ccccc1 | – | – | – | remaining at 0.5 h, 10 µM [2]: 0%
5 | CN(C(=O)Cn1c(=O)n2c3c(cc(-c4ccccc4)cc31)OCC2)c1ccccc1 | 68 | 1 | 0.21 | –
6 | CN(C(=O)Cn1c(=O)n2c3c(cc(-c4ccccc4)cc31)CCC2)c1ccncc1 | 24 | 0 | 15 | –
7 | CN(C(=O)Cn1c(=O)[nH]c2ccc(-c3ccccc3)cc21)c1ccccc1 | – | – | – | inhibition [3]: 86%
8 | CN(C(=O)Cn1c(=O)n2c3c(cc(-c4ccccc4)cc31)CCC2)c1ccc(Cl)cc1 | 4 | 0 | 0.13 | –
9 | CN(C(=O)Cn1c(=O)n2c3c(cc(-c4ccccn4)cc31)CCC2)c1ccccc1 | – | 0 | – | –
10 | CN(C(=O)Cn1c(=O)n2c3c(cc(-c4cccnc4)cc31)CCC2)c1ccccc1 | – | – | – | remaining at 0.5 h, 10 µM [2]: 0%
11 | COc1ccc(N(C)C(=O)Cn2c(=O)n3c4c(cc(-c5ccccc5)cc42)CCC3)cc1 | 3 | – | 0.73 | remaining at 0.5 h, 10 µM [2]: 0%
12 | COc1ccc(-c2cc3c4c(c2)n(CC(=O)N(C)c2ccccc2)c(=O)n4CCC3)cc1 | – | – | – | remaining at 0.5 h, 10 µM [2]: 2%
13 | CN(C(=O)Cn1c(=O)n2c3c(cc(-c4ccncc4)cc31)CCC2)c1ccccc1 | – | 3 | – | –
14 | CN(Cc1ccccc1)C(=O)Cn1c(=O)n2c3c(cc(-c4ccccc4)cc31)CCC2 | 72 | 1 | 0.23 | –
15 | CN(C(=O)Cn1c(=O)n2c3c(cc(-c4ccccc4)cc31)CCC2)c1ccccc1 | 14 | 12 | 0.94 | –
16 | CN(C(=O)Cn1c(=O)n2c3c(cc(Nc4cccnc4)cc31)CCC2)c1ccccc1 | – | 41 | – | solubility [4]: 4 µg/mL (≈ 9.67 µM); solubility [5]: > 1000 µg/mL
17 | CN(C(=O)Cn1c(=O)n2c3c(cc(Br)cc31)CCC2)c1ccccc1 | – | – | – | remaining at 0.5 h, 10 µM [2]: 0%
18 | CN(C(=O)Cn1c(=O)n(C)c2ccc(-c3ccccc3)cc21)c1ccccc1 | – | – | – | inhibition [3]: 100%
19 | COc1cccc(N(C)C(=O)Cn2c(=O)n3c4c(cc(-c5ccccc5)cc42)CCC3)c1 | 6 | 0 | 0.28 | –
20 | CN(C(=O)Cn1c(=O)n2c3c(cc(-c4ccc(C(F)(F)F)cc4)cc31)CCC2)c1ccccc1 | – | 0 | – | –
21 | CN(C(=O)Cn1c(=O)n2c3c(cc(-c4ccccc4)cc31)CCCC2)c1ccccc1 | 30 | 1 | 0.32 | –
22 | O=C(Cn1c(=O)n2c3c(cc(-c4ccccc4)cc31)CCC2)Nc1ccccc1 | 27 | 62 | 33 | –
23 | CN(C(=O)Cn1c(=O)n2c3c(cc(-c4cccc(C(F)(F)F)c4)cc31)CCC2)c1ccccc1 | – | 0 | – | –
24 | CN(C(=O)Cn1c(=O)n2c3c(cc(-c4ccccc4)cc31)CCC2)c1cccc(Cl)c1 | 3 | 0 | 0.44 | –
25 | COc1cccc(-c2cc3c4c(c2)n(CC(=O)N(C)c2ccccc2)c(=O)n4CCC3)c1 | – | 1 | – | –
